This note sets out measurements from ChEMBL document CHEMBL1125626, “Synthesis and structure-activity relationship of new cephalosporins with amino heterocycles at C-7. Dependence of the antibacterial spectrum and beta-lactamase stability on the pKa of the C-7 heterocycle” (1991).

In brackets after ≈: the same amount, converted by molar mass. A value given as a limit tells only on which side of the number the result lay.

The test system of assay [1] is Escherichia coli. Kind of assay: Minimum inhibitory concentration against Escherichia coli DC2 (inoculum, 10e4 cfu per spot). Format: functional. In outline:
(§1)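 MIC in µg/mL, determined in Jewell and Permain growth medium with spot inoculation at 10^4 cfu per spot. P99 is described as a constitutive type I lactamase producer.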

Assay [2] deals with Escherichia coli. Kind of assay: Minimum inhibitory concentration against Escherichia coli DCO (inoculum, 10e4 cfu per spot). Format: functional. The method, boiled down: as §1
Assay [3] concerns Escherichia coli. In words: Minimum inhibitory concentration against Escherichia coli A8 (inoculum, 10e5 cfu per spot). The format is functional. In outline:
(§2)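 MIC in µg/mL, determined in Jewell and Permain growth medium with spot inoculation at 10^5 cfu per spot.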

The test system of assay [4] is Enterobacter cloacae. In words: Minimum inhibitory concentration against Enterobacter cloacae A13 (inoculum, 10e5 cfu per spot). Format: functional. The method, boiled down:
as §2

The test system of assay [5] is Enterobacter cloacae. In words: Minimum inhibitory concentration against Enterobacter cloacae P99 (inoculum, 10e4 cfu per spot). The format is functional. The method, boiled down: as §1
Assay [6] deals with Klebsiella aerogenes. In words: Minimum inhibitory concentration against Klebsiella aerogenes X5L (inoculum, 10e4 cfu per spot). Format: functional. In outline:
as §1

The subject of assay [7] is Klebsiella aerogenes. In words: Minimum inhibitory concentration against Klebsiella aerogenes X6 (inoculum, 10e4 cfu per spot). The format is functional. In outline: as §1
Assay [8] deals with Klebsiella pneumoniae. In words: Minimum inhibitory concentration against Klebsiella pneumoniae A24 (inoculum, 10e5 cfu per spot). Format: functional. In outline: as §2
In assay [9] the test system is Proteus mirabilis. In words: Minimum inhibitory concentration against Proteus mirabilis A18 (inoculum, 10e5 cfu per spot). The format is functional. The method, boiled down: as §2
For assay [10], the system named is Pseudomonas aeruginosa. Kind of assay: Minimum inhibitory concentration against Pseudomonas aeruginosa A21 (inoculum, 10e5 cfu per spot). The format is functional. In outline: as §2
The subject of assay [11] is Staphylococcus aureus. In words: Minimum inhibitory concentration against Staphylococcus aureus A4 (inoculum, 10e5 cfu per spot). The format is functional. In outline:
as §2

Assay [12] concerns Staphylococcus aureus. Kind of assay: Minimum inhibitory concentration against Staphylococcus aureus A6 (inoculum, 10e5 cfu per spot). The format is functional. The method, boiled down: as §2
The subject of assay [13] is Streptococcus pyogenes. In words: Minimum inhibitory concentration against Streptococcus pyogenes (inoculum, 10e5 cfu per spot) A1. The format is functional. In outline: as §2
For assay [14], the system named is Serratia marcescens. Kind of assay: Minimum inhibitory concentration against Serratia marcescens A16 (inoculum, 10e5 cfu per spot). The format is functional. The method, boiled down:
as §2

Assay [15] deals with Enterobacter cloacae. In words: Minimum inhibitory concentration against Enterobacter cloacae P99 (inoculum, 10e4 cfu per spot)(type I lactamase producer). Format: functional. The method, boiled down: as §1
In assay [16] the test system is Escherichia coli. Kind of assay: Minimum inhibitory concentration against Escherichia coli X4 (inoculum, 10e4 cfu per spot).
Assay [17] concerns Proteus vulgaris. Kind of assay: Minimum inhibitory concentration against Proteus vulgaris Pv9 (inoculum, 10e5 cfu per spot).
The test system of assay [18] is Escherichia coli. Kind of assay: Minimum inhibitory concentration against Escherichia coli TEM X3 (inoculum, 10e4 cfu per spot)(TEM I type lactamase producer).

Usually MIC stands for the lowest concentration that inhibits growth of the organism. In the case of `CC(=O)OCC1=C(C(=O)OC(C)(C)C)N2C(=O)[C@@H](Nc3nc4cc(N)ccc4[nH]3)C2SC1` (stereo not given in full), the MIC in assay [1] stood at 0.03 µg/mL (≈ 0.0653 µM); in assay [2] it was 0.06 µg/mL (≈ 0.131 µM); in assay [3], 0.25 µg/mL (≈ 0.544 µM); in assay [4], 256 µg/mL (≈ 557 µM); in assay [5], 0.06 µg/mL (≈ 0.131 µM); in [6], 8 µg/mL (≈ 17.4 µM). Also, the MIC is 0.12 µg/mL (≈ 0.261 µM) in [7]; 0.5 µg/mL (≈ 1.09 µM) in [8]; 32 µg/mL (≈ 69.6 µM) in assay [9]; above 256 µg/mL in assay [10]; 32 µg/mL (≈ 69.6 µM) in assay [11]; 2 µg/mL (≈ 4.35 µM) in [12]. The MIC in assay [13] was determined as 1 µg/mL (≈ 2.18 µM); in [14], 256 µg/mL (≈ 557 µM); in [15], 32 µg/mL (≈ 69.6 µM); in [16], 0.06 µg/mL (≈ 0.131 µM); in assay [17], 128 µg/mL (≈ 279 µM); in [18] it was 1 µg/mL (≈ 2.18 µM).
On to `CC(=O)OCC1=C(C(=O)OC(c2ccccc2)c2ccccc2)N2C(=O)[C@@H](Nc3nc4cc(CC#N)ccc4[nH]3)C2SC1` (stereo not given in full), for which the MIC in assay [1] was below 0.03 µg/mL; in [2], 0.5 µg/mL (≈ 0.842 µM); in assay [3], 0.5 µg/mL (≈ 0.842 µM); in [4] it was above 256 µg/mL; in [5], 1 µg/mL (≈ 1.68 µM); in assay [6] it was 128 µg/mL (≈ 216 µM). For the same compound, the MIC in [7] was 0.5 µg/mL (≈ 0.842 µM); in [8], 0.5 µg/mL (≈ 0.842 µM); in assay [9], 64 µg/mL (≈ 108 µM); in assay [10], above 256 µg/mL; in assay [11] it was 256 µg/mL (≈ 431 µM); in assay [12], 1 µg/mL (≈ 1.68 µM). Further, the MIC is 0.5 µg/mL (≈ 0.842 µM) in [13]; 64 µg/mL (≈ 108 µM) in [14]; 256 µg/mL (≈ 431 µM) in [15]; 0.25 µg/mL (≈ 0.421 µM) in assay [16]; above 256 µg/mL in assay [17]; 4 µg/mL (≈ 6.74 µM) in [18].
As for `Cc1nnc(SCC2=C(C(=O)OC(C)(C)C)N3C(=O)[C@@H](NC4=NCCN4)C3SC2)s1` (stereo not given in full), the MIC in [1] was found to be 1 µg/mL (≈ 2.13 µM); in assay [2] it was 8 µg/mL (≈ 17.1 µM); in assay [3], 4 µg/mL (≈ 8.54 µM); in [4], 64 µg/mL (≈ 137 µM); in assay [5] it was 8 µg/mL (≈ 17.1 µM); in assay [6], 16 µg/mL (≈ 34.1 µM). For the same compound, the MIC in [7] is 8 µg/mL (≈ 17.1 µM); in assay [8], 4 µg/mL (≈ 8.54 µM); in assay [9], above 256 µg/mL; in assay [10] it was above 256 µg/mL; in assay [11] it was above 256 µg/mL; in [12], above 256 µg/mL. The MIC stood at 16 µg/mL (≈ 34.1 µM) in [13]; 64 µg/mL (≈ 137 µM) in assay [14]; 16 µg/mL (≈ 34.1 µM) in [15]; 4 µg/mL (≈ 8.54 µM) in assay [16]; 64 µg/mL (≈ 137 µM) in assay [17]; 8 µg/mL (≈ 17.1 µM) in [18].
As for `CC(=O)OCC1=C(C(=O)OC(c2ccccc2)c2ccccc2)N2C(=O)[C@@H](Nc3nc4cc(O)ccc4[nH]3)C2SC1` (stereo not given in full), the MIC amounted to 0.016 µg/mL (≈ 0.028 µM) in assay [1]; 0.12 µg/mL (≈ 0.21 µM) in assay [2]; 0.12 µg/mL (≈ 0.21 µM) in assay [3]; 128 µg/mL (≈ 224 µM) in assay [4]; 0.12 µg/mL (≈ 0.21 µM) in assay [5]; 64 µg/mL (≈ 112 µM) in assay [6]. Further, the MIC was 0.5 µg/mL (≈ 0.876 µM) in [7]; 2 µg/mL (≈ 3.5 µM) in assay [8]; 0.5 µg/mL (≈ 0.876 µM) in assay [9]; above 256 µg/mL in assay [10]; 16 µg/mL (≈ 28 µM) in [11]; 4 µg/mL (≈ 7.01 µM) in assay [12]. Besides, the MIC in assay [14] was 256 µg/mL (≈ 449 µM); in assay [15], 128 µg/mL (≈ 224 µM); in [16], 0.12 µg/mL (≈ 0.21 µM); in [17] it was 32 µg/mL (≈ 56.1 µM); in assay [18] it was 1 µg/mL (≈ 1.75 µM).
As for `CC1=C(C(=O)OC(c2ccccc2)c2ccccc2)N2C(=O)[C@@H](NC3=NC(c4ccccc4)CN3)C2SC1` (stereo not given in full), the MIC in assay [1] was determined as 0.5 µg/mL (≈ 0.953 µM); in [2], 1 µg/mL (≈ 1.91 µM); in [3], 2 µg/mL (≈ 3.81 µM); in assay [4], 2 µg/mL (≈ 3.81 µM); in assay [5] it was 1 µg/mL (≈ 1.91 µM); in assay [6], 8 µg/mL (≈ 15.2 µM). Besides, the MIC was 2 µg/mL (≈ 3.81 µM) in assay [7]; 4 µg/mL (≈ 7.62 µM) in [8]; above 256 µg/mL in assay [9]; above 256 µg/mL in assay [10]; above 256 µg/mL in [11]; above 256 µg/mL in [12]. Besides, the MIC in assay [13] is 256 µg/mL (≈ 488 µM); in [15], 2 µg/mL (≈ 3.81 µM); in assay [16], 1 µg/mL (≈ 1.91 µM); in assay [17] it was above 256 µg/mL; in assay [18] it was 1 µg/mL (≈ 1.91 µM).
On to `CC(=O)OCC1=C(C(=O)OC(c2ccccc2)c2ccccc2)N2C(=O)[C@@H](Nc3nc4c(N)cccc4[nH]3)C2SC1` (stereo not given in full), for which the MIC was 1 µg/mL (≈ 1.76 µM) in assay [1]; 4 µg/mL (≈ 7.02 µM) in [2]; 40 µg/mL (≈ 70.2 µM) in assay [3]; above 200 µg/mL in assay [4]; 4 µg/mL (≈ 7.02 µM) in [5]; above 200 µg/mL in [6]. Also, the MIC was 8 µg/mL (≈ 14 µM) in assay [7]; above 200 µg/mL in assay [8]; 200 µg/mL (≈ 351 µM) in assay [9]; above 200 µg/mL in [10]; above 200 µg/mL in [11]; 40 µg/mL (≈ 70.2 µM) in [12]. The MIC in assay [13] is 40 µg/mL (≈ 70.2 µM); in assay [14], above 200 µg/mL; in [15], above 200 µg/mL; in assay [16] it was 8 µg/mL (≈ 14 µM); in [18], 128 µg/mL (≈ 225 µM).
